Results on 2 compounds are retold here after ChEMBL document CHEMBL1152579, “Substrate specificity effects of lipoxygenase products and inhibitors on soybean lipoxygenase-1” (Bioorg Med Chem, 2009).

Where a name gives a salt, the structure may show the parent alone.

Assay [1] addresses T1, Seed linoleate 13S-lipoxygenase-1 (Glycine max) (UniProt P08170).
T1 sequence (whole entry): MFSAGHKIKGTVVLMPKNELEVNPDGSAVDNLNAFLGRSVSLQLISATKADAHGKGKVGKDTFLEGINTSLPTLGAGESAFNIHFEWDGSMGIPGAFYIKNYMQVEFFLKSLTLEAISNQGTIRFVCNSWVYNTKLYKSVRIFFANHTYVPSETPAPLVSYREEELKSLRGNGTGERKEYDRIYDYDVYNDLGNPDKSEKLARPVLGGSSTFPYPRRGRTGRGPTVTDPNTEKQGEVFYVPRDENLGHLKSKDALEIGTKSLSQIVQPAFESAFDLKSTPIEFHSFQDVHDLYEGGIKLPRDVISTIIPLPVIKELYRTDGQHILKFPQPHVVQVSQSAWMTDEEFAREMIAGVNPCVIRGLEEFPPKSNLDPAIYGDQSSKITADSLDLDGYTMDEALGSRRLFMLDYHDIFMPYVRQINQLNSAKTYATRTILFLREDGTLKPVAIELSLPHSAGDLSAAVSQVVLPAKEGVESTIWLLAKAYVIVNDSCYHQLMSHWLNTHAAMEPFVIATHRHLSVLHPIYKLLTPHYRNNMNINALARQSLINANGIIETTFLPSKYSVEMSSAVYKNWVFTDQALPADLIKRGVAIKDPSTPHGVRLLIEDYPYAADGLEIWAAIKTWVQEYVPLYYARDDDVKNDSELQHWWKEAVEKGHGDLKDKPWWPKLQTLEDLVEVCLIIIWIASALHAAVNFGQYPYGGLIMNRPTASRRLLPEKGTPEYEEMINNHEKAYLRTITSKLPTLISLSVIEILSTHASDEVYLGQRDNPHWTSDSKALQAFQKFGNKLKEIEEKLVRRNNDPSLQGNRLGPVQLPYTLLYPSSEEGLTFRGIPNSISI
Put plainly: Mixed-type inhibition of soybean LO1 assessed as increase in arachidonic acid/linoleic acid ratio at 13 uM by substrate specificity assay.

Assay [2] concerns the target T1, Seed linoleate 13S-lipoxygenase-1 (Glycine max). Put plainly: Mixed-type inhibition of soybean LO1 assessed as increase in arachidonic acid/linoleic acid ratio at 30 uM by substrate specificity assay.
The target is the same in assay [3]. Put plainly: Inhibition of soybean LO1 assessed as increase in non-endogenous arachidonic acid/linoleic acid maximal ratio by substrate specificity assay. Put shortly: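 Inhibitor titrated into competitive substrate-capture reactions: sLO-1 with 1:1 AA:LA at 1 μM total substrate, 100 mM borate pH 9.2, 22 °C. Product ratio was measured by HPLC at each concentration. The change in (kcat/KM)AA/(kcat/KM)LA ratio was plotted against inhibitor concentration and fit to a saturation curve, giving the maximal ratio at saturation.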

The target of assay [4] is T2, Seed linoleate 13S-lipoxygenase-1 (Glycine max, UniProt P08170).
T2 sequence (P08170 whole entry): T1 sequence (whole entry)
Put plainly: Binding affinity to allosteric site of soybean LO1.

Assay [5] addresses T1, Seed linoleate 13S-lipoxygenase-1 (Glycine max). Put plainly: Mixed-type inhibition of soybean LO1 assessed as increase in arachidonic acid/linoleic acid ratio at 65 uM by substrate specificity assay.
The target is the same in assay [6]. Put plainly: Allosteric inhibition of soybean LO1 assessed as increase in arachidonic acid/linoleic acid ratio at 1 uM by substrate specificity assay.
The target is the same in assay [7]. Put plainly: Competitive inhibition of soybean LO1 assessed as increase in arachidonic acid/linoleic acid ratio at 5 uM by substrate specificity assay.
For assay [8] the target is unchanged. Put plainly: Allosteric inhibition of soybean LO1 assessed as increase in arachidonic acid/linoleic acid ratio at 1 uM by substrate specificity assay.
The target is the same in assay [9]. Put plainly: Allosteric inhibition of soybean LO1 assessed as increase in arachidonic acid/linoleic acid ratio at 0.5 uM by substrate specificity assay.
The target is the same in assay [10]. Put plainly: Allosteric inhibition of soybean LO1 assessed as increase in arachidonic acid/linoleic acid ratio at 5 uM by substrate specificity assay.
Assay [11] shares this target. Put plainly: Allosteric inhibition of soybean LO1 assessed as increase in arachidonic acid/linoleic acid ratio at 10 uM by substrate specificity assay.
Assay [12] deals with T2, Seed linoleate 13S-lipoxygenase-1. Put plainly: Binding affinity to soybean LO1.

In the case of `CCCCCC/C=C\CCCCCCCCOS(=O)(=O)O`, the Ratio in [1] turned out to be 2.3; in [2], 3; in assay [3] it was 7.4; in assay [5] it was 4. Also, in [4], the Ki came to 140 µM.

Consider `CCCCCCCC/C=C\CCCCCCCCOS(=O)(=O)O` [OLEYL SULFATE], for which the Ratio in assay [6] amounted to 3.2; in [7], 4.7; in assay [3], 5.4; in assay [8] it was 3.2; in [9], 2.5; in assay [10] it was 4.8. Besides, in assay [11], the Ratio stood at 4.8. In addition, the Ki in assay [12] came out at 0.7 µM.

In general, Ki refers to a measure of affinity in units of concentration, obtained from inhibition or displacement.
